In ChEMBL document CHEMBL2331240, “Focused library development of 2-phenylacrylamides as broad spectrum cytotoxic agents” (2013) one finds GI50 data, which are given here for 19 molecules.

Experiment [1] has as its system A2780. Put plainly: Cytotoxicity against human A2780 cells assessed as growth inhibition measured after 72 hrs by MTT assay. It counts as functional. The settings on record: A2780, 72 h. The method, boiled down:
(§1)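 Cells in log phase were seeded in duplicate at 2500–4000 cells/well in supplemented DMEM (37 °C, 5% CO2). Drug from a 40 mM DMSO stock was added on day 0, 24 h post-plating. Read-out was MTT absorbance at 540 nm after 72 h.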
A general note: Tetrazolium assays rely on reduction of a dye to a coloured formazan, in cell work by metabolically active cells.

In experiment [2] the test system is SW480. Put plainly: Cytotoxicity against human SW480 cells assessed as growth inhibition measured after 72 hrs by MTT assay. It counts as functional. The conditions noted are these: SW480, 72 h. The method, boiled down:
as §1

Experiment [3] is described as follows: Cytotoxicity against human H460 cells assessed as growth inhibition measured after 72 hrs by MTT assay. It counts as functional. The settings on record: NCI-H460, 72 h. The method, boiled down:
as §1

The subject of experiment [4] is A-431. Put plainly: Cytotoxicity against human A431 cells assessed as growth inhibition measured after 72 hrs by MTT assay. It counts as functional. The conditions noted are these: A-431, 72 h. The method, boiled down: as §1
Experiment [5] can be described thus: Cytotoxicity against human BE(2)-C cells assessed as growth inhibition measured after 72 hrs by MTT assay. It counts as functional. The method, boiled down:
as §1

The subject of experiment [6] is DU-145. In words: Cytotoxicity against human DU145 cells assessed as growth inhibition measured after 72 hrs by MTT assay. The conditions noted are these: DU-145, 72 h. It counts as functional. In short, it runs like this: as §1
Experiment [7] is described as follows: Cytotoxicity against mouse SMA cells assessed as growth inhibition measured after 72 hrs by MTT assay.
The nature of experiment [8]: Cytotoxicity against human MIA cells assessed as growth inhibition measured after 72 hrs by MTT assay. It counts as functional. In short, it runs like this:
as §1

Experiment [9] in a line: Cytotoxicity against human SJ-G2 cells assessed as growth inhibition measured after 72 hrs by MTT assay. The settings on record: SJ-G2, 72 h. It counts as functional. In short, it runs like this: as §1
Experiment [10] deals with HT-29. Put plainly: Cytotoxicity against human HT-29 cells assessed as growth inhibition measured after 72 hrs by MTT assay. It counts as functional. The conditions noted are these: HT-29, 72 h. In short, it runs like this:
as §1

Experiment [11] relates to MCF7. In words: Cytotoxicity against human MCF7 cells assessed as growth inhibition measured after 72 hrs by MTT assay. It counts as functional. The conditions noted are these: MCF7, 72 h. The method, boiled down:
as §1

One may read the GI50 as the concentration that inhibits growth by half. Take `COc1ccc(CNC(=O)/C(C#N)=C/c2ccc(Cl)cc2)cc1`: the GI50 in experiment [1] stood at 7 µM; in experiment [2], 10 µM; in [3], 14 µM; in experiment [4], 6 µM; in experiment [5], 12 µM; in experiment [6], 7 µM. The GI50 in [7] amounted to 17 µM; in experiment [8], 16 µM; in experiment [9], 11 µM; in experiment [10] it was 7 µM; in experiment [11], 11 µM.
With `N#C/C(=C\c1ccco1)C(=O)NCc1ccc(Cl)c(Cl)c1`, the GI50 in [1] is greater than 50 µM; in experiment [2], greater than 50 µM; in [3], greater than 50 µM; in [4] it was greater than 50 µM; in experiment [5] it was greater than 50 µM; in [6] it was 24 µM. Besides, the GI50 in experiment [7] was 38 µM; in experiment [8] it was greater than 50 µM; in experiment [9], greater than 50 µM; in experiment [10], 20 µM; in [11], 20 µM.
As to `COc1ccc(CNC(=O)/C(C#N)=C/c2ccc(C)cc2)cc1`, the GI50 in [1] stood at 33 µM; in [2], 34 µM; in experiment [3], 41 µM; in experiment [4], 26 µM; in experiment [5], 35 µM; in experiment [6], 34 µM. The GI50 came out at 42 µM in experiment [7]; 38 µM in [8]; 39 µM in experiment [9]; 36 µM in experiment [10]; 36 µM in experiment [11].
For `N#C/C(=C\c1c(F)c(F)c(F)c(F)c1F)C(=O)c1ccc[nH]1`, the GI50 in experiment [1] is 64 µM; in [2], greater than 100 µM; in [3], 31 µM; in experiment [4], 64 µM; in experiment [5], 14 µM; in experiment [6] it was greater than 100 µM. The GI50 in [7] is greater than 100 µM; in [8] it was 25 µM; in experiment [9], 23 µM; in [10] it was 224 µM; in experiment [11] it was 23 µM.
Regarding `COc1ccc(CNC(=O)/C(C#N)=C/c2ccco2)cc1`, the GI50 was found to be 24 µM in experiment [1]; 31 µM in experiment [2]; 32 µM in experiment [3]; 16 µM in experiment [4]; 24 µM in experiment [5]; 29 µM in experiment [6]. The GI50 in [7] was 33 µM; in [8], 34 µM; in experiment [9], 31 µM; in experiment [10], 22 µM; in [11] it was 27 µM.
In the case of `N#C/C(=C\c1cccc2ccccc12)C(=O)NCc1ccc(Cl)c(Cl)c1`, the GI50 in experiment [1] turned out to be 7 µM; in experiment [2], 11 µM; in experiment [3], 7 µM; in experiment [4], 8 µM; in experiment [5], 7 µM; in [6] it was 12 µM. Also, the GI50 came to 7 µM in experiment [7]; 8 µM in [8]; 13 µM in experiment [9]; 7 µM in experiment [10]; 8 µM in experiment [11].
As for `COc1ccc(CNC(=O)/C(C#N)=C/c2cc(Br)co2)cc1`, the GI50 in [1] is 28 µM; in experiment [2], greater than 100 µM; in experiment [3], greater than 100 µM; in experiment [4] it was 14 µM; in experiment [5], 36 µM; in [6], 61 µM. In addition, the GI50 in experiment [7] is greater than 100 µM; in experiment [8], 65 µM; in experiment [9], 23 µM; in experiment [10], 36 µM; in [11], 20 µM.
Turning to `COc1ccc(CNC(=O)/C(C#N)=C/c2ccc[nH]2)cc1`, the GI50 is greater than 50 µM in experiment [1]; greater than 50 µM in [2]; greater than 50 µM in experiment [3]; greater than 50 µM in [4]; 47 µM in experiment [5]; greater than 50 µM in experiment [6]. In addition, the GI50 was greater than 50 µM in experiment [7]; greater than 50 µM in [8]; greater than 50 µM in [9]; greater than 50 µM in experiment [10]; 34 µM in [11].
On to `COc1ccc(CNC(=O)/C(C#N)=C/c2ccccc2)cc1`, for which the GI50 in experiment [1] is 9 µM; in experiment [2], 14 µM; in [3] it was 18 µM; in experiment [4] it was 9 µM; in experiment [5], 15 µM; in experiment [6], 13 µM. Also, the GI50 was found to be 16 µM in experiment [7]; 24 µM in experiment [8]; 17 µM in experiment [9]; 9 µM in experiment [10]; 18 µM in experiment [11].
Turning to `N#C/C(=C\c1c[nH]c2ccccc12)C(=O)c1c[nH]c2ccccc12`, the GI50 in experiment [1] turned out to be 9.3 µM; in [2], 8.3 µM; in experiment [3] it was 7.6 µM; in experiment [4], 7.6 µM; in experiment [5] it was 12 µM; in [6], 17 µM. The GI50 in experiment [7] amounted to 15 µM; in [8] it was 14 µM; in experiment [9] it was 13 µM; in experiment [10], 6 µM; in experiment [11], 11 µM.
Turning to `N#C/C(=C\c1ccc[nH]1)C(=O)NCc1ccc(Cl)c(Cl)c1`, the GI50 was greater than 50 µM in experiment [1]; greater than 50 µM in experiment [2]; greater than 50 µM in [3]; greater than 50 µM in experiment [4]; 43 µM in [5]; greater than 50 µM in [6]. Further, the GI50 is greater than 50 µM in [7]; greater than 50 µM in experiment [8]; greater than 50 µM in experiment [9]; 85 µM in experiment [10]; 6 µM in [11].
Regarding `N#C/C(=C\c1ccc([N+](=O)[O-])cc1)C(=O)c1c[nH]c2ccccc12`, the GI50 in experiment [1] was found to be 48 µM; in experiment [2], 42 µM; in [3] it was 47 µM; in [4], 46 µM; in experiment [5], 40 µM; in experiment [6], 59 µM. Also, the GI50 in experiment [7] was 60 µM; in experiment [8] it was 46 µM; in experiment [9], 37 µM; in [10], 41 µM; in experiment [11] it was 35 µM.
On to `N#C/C(=C\c1ccccc1)C(=O)NCc1ccc(Cl)c(Cl)c1`, for which the GI50 in [1] was 49 µM; in experiment [2], 49 µM; in [3] it was 61 µM; in [4], 43 µM; in experiment [5], 32 µM; in [6], 71 µM. In addition, the GI50 in experiment [7] was 43 µM; in experiment [8], 47 µM; in experiment [9], 43 µM; in [10] it was 70 µM; in experiment [11] it was 29 µM.
For the molecule `COc1ccc(CNC(=O)/C(C#N)=C/c2ccc3ccccc3c2)cc1`, the GI50 in experiment [1] is 40 µM; in experiment [2] it was 41 µM; in experiment [3], greater than 100 µM; in experiment [4], 37 µM; in [5], 42 µM; in experiment [6] it was 80 µM. In addition, the GI50 was 43 µM in [7]; 49 µM in experiment [8]; 40 µM in [9]; 54 µM in experiment [10]; 33 µM in [11].
Consider `COc1ccc(CNC(=O)/C(C#N)=C/c2cccc3ccccc23)cc1`, for which the GI50 is 16 µM in [1]; 14 µM in experiment [2]; 15 µM in experiment [3]; 15 µM in experiment [4]; 14 µM in [5]; 16 µM in [6]. Besides, the GI50 in experiment [7] was 15 µM; in experiment [8], 15 µM; in experiment [9] it was 15 µM; in [10], 13 µM; in experiment [11], 16 µM.
Take `COc1ccc(/C=C(\C#N)C(=O)NCc2ccc(Cl)c(Cl)c2)cc1`: the GI50 in experiment [1] was 86 µM; in [2], 95 µM; in experiment [3], greater than 100 µM; in experiment [4] it was 90 µM; in experiment [5], 93 µM; in [6], 70 µM. For the same molecule, the GI50 in experiment [7] is greater than 100 µM; in experiment [8], 79 µM; in experiment [9], greater than 100 µM; in experiment [10], greater than 100 µM; in experiment [11] it was 45 µM.
On to `COc1ccc(CNC(=O)/C(C#N)=C/c2ccc(-c3ccccc3)o2)cc1`, for which the GI50 in experiment [1], in experiment [2], in experiment [3], in [4], in experiment [5] and in experiment [6] was greater than 100 µM throughout. Moreover, the GI50 in experiment [7] is greater than 100 µM; in experiment [8] it was greater than 100 µM; in experiment [9], greater than 100 µM; in experiment [10], 56 µM; in [11], 3 µM.
As to `N#C/C(=C\c1ccc(Cl)cc1)C(=O)NCc1ccc(Cl)c(Cl)c1`, the GI50 was 32 µM in experiment [1]; 30 µM in experiment [2]; 33 µM in experiment [3]; 30 µM in experiment [4]; 31 µM in experiment [5]; 30 µM in experiment [6]. Also, the GI50 in [7] is 33 µM; in experiment [8], 31 µM; in experiment [9], 30 µM; in [10] it was 33 µM; in experiment [11] it was 21 µM.
For `COc1ccc(CNC(=O)/C(C#N)=C/c2ccc(Br)o2)cc1`, the GI50 in experiment [1] stood at 12 µM; in experiment [2], 14 µM; in experiment [3] it was 16 µM; in experiment [4] it was 9 µM; in experiment [5] it was 13 µM; in experiment [6] it was 12 µM. Moreover, the GI50 in experiment [7] is 14 µM; in experiment [8], 16 µM; in [9], 13 µM; in experiment [10] it was 10 µM; in [11], 11 µM.
